Source: ChEMBL document CHEMBL3862007, “Synthesis and antimicrobial activity of small cationic amphipathic aminobenzamide marine natural product mimics and evaluation of relevance against clinical isolates including ESBL-CARBA producing multi-resistant bacteria” (Bioorg Med Chem, 2016)

How the values were obtained:
Staphylococcus aureus [1] = assay: Antibacterial activity against Staphylococcus aureus ATCC 9144 after 48 hrs by microdilution method; assay type: functional; conditions: ATCC 9144, 48 h
[2] = Antibacterial activity against methicillin-resistant Staphylococcus epidermidis RP62A CCUG 31568 (ATCC 35984) after 48 hrs by microdilution method; assay type: functional
How it was run: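 Broth microdilution MIC against the reference-strain panel. Compounds were supplied as HCl salts for aqueous solubility in the test medium. Precipitation in the test buffer is flagged at higher concentrations.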

Bacillus subtilis = assay: Antibacterial activity against Bacillus subtilis 168 ATCC 23857 after 48 hrs by microdilution method; assay type: functional; conditions: subsp. subtilis str. 168 ATCC 23857, 48 h
[3] = tested on: Corynebacterium glutamicum; assay: Antibacterial activity against Corynebacterium glutamicum ATCC 13032 after 48 hrs by microdilution method; assay type: functional; conditions: ATCC 13032, 48 h
Escherichia coli [4] = assay: Antibacterial activity against Escherichia coli ATCC 25922 after 48 hrs by microdilution method; assay type: functional; conditions: ATCC 25922, 48 h
Pseudomonas aeruginosa [5] = assay: Antibacterial activity against Pseudomonas aeruginosa PAO1 DSM 19880 (ATCC 15692) after 48 hrs by microdilution method; assay type: functional
[6] = Hemolytic activity in human RBC after 1 hr; assay type: ADME, cell-based; conditions: Erythrocyte
[7] = Selectivity index, ratio of hemolytic EC50 for human RBC to MIC for Staphylococcus aureus ATCC 9144
Staphylococcus aureus [8] = assay: Antibacterial activity against Staphylococcus aureus clinical isolate after 24 hrs by microdilution method; assay type: functional
Enterococcus sp. = assay: Antibacterial activity against Enterococcus sp. clinical isolate after 24 hrs by microdilution method; assay type: functional
Escherichia coli [9] = assay: Antibacterial activity against Escherichia coli clinical isolate after 24 hrs by microdilution method; assay type: functional
Pseudomonas aeruginosa [10] = assay: Antibacterial activity against Pseudomonas aeruginosa clinical isolate after 24 hrs by microdilution method; assay type: functional
Klebsiella pneumoniae [11] = assay: Antibacterial activity against Klebsiella pneumoniae clinical isolate after 24 hrs by microdilution method; assay type: functional
Staphylococcus aureus [12] = assay: Antibacterial activity against methicillin resistant Staphylococcus aureus N315 after 24 hrs by microdilution method; assay type: functional; conditions: N315, 24 h
Staphylococcus aureus [13] = assay: Antibacterial activity against methicillin resistant Staphylococcus aureus NCTC 10442 after 24 hrs by microdilution method; assay type: functional; conditions: NCTC 10442, 24 h
Staphylococcus aureus [14] = assay: Antibacterial activity against methicillin resistant Staphylococcus aureus clinical isolate 85/2082 after 24 hrs by microdilution method; assay type: functional; conditions: isolate 85/2082, 24 h
Staphylococcus aureus [15] = assay: Antibacterial activity against methicillin resistant Staphylococcus aureus clinical isolate WIS after 24 hrs by microdilution method; assay type: functional
Staphylococcus aureus [16] = assay: Antibacterial activity against methicillin resistant Staphylococcus aureus IHT 99040 after 24 hrs by microdilution method; assay type: functional; conditions: IHT 99040, 24 h
Enterococcus faecium [17] = assay: Antibacterial activity against vancomycin-resistant Enterococcus faecium 50673722 after 24 hrs by microdilution method; assay type: functional; conditions: Enterococcus faecium, 50673722, 24 h
Enterococcus faecium [18] = assay: Antibacterial activity against vancomycin-resistant Enterococcus faecium 50901530 after 24 hrs by microdilution method; assay type: functional; conditions: Enterococcus faecium, 50901530, 24 h
Enterococcus faecium [19] = assay: Antibacterial activity against vancomycin-resistant Enterococcus faecium K36-18 after 24 hrs by microdilution method; assay type: functional; conditions: K36-18, 24 h
Enterococcus faecium [20] = assay: Antibacterial activity against vancomycin-resistant Enterococcus faecium 50758899 after 24 hrs by microdilution method; assay type: functional; conditions: Enterococcus faecium, 50758899, 24 h
Enterococcus faecium [21] = assay: Antibacterial activity against vancomycin-resistant Enterococcus faecium TUH50-22 after 24 hrs by microdilution method; assay type: functional; conditions: TUH50-22, 24 h
Escherichia coli [22] = assay: Antibacterial activity against multi-drug resistant/OXA-48 producing Escherichia coli 50579417 after 24 hrs by microdilution method; assay type: functional; conditions: Escherichia coli, 50579417, 24 h
Escherichia coli [23] = assay: Antibacterial activity against multi-drug resistant/VIM-29 producing Escherichia coli 50639799 after 24 hrs by microdilution method; assay type: functional; conditions: Escherichia coli, 50639799, 24 h
Escherichia coli [24] = assay: Antibacterial activity against multi-drug resistant/NDM-1 producing Escherichia coli 50676002 after 24 hrs by microdilution method; assay type: functional; conditions: Escherichia coli, 50676002, 24 h
Escherichia coli [25] = assay: Antibacterial activity against multi-drug resistant/NDM-1 producing Escherichia coli 50739822 after 24 hrs by microdilution method; assay type: functional; conditions: Escherichia coli, 50739822, 24 h
Escherichia coli [26] = assay: Antibacterial activity against multi-drug resistant/IMP-26 producing Escherichia coli 50857972 after 24 hrs by microdilution method; assay type: functional; conditions: Escherichia coli, 50857972, 24 h
Pseudomonas aeruginosa [27] = assay: Antibacterial activity against multi-drug resistant/VIM-2 producing Pseudomonas aeruginosa K34-7 after 24 hrs by microdilution method; assay type: functional; conditions: K34-7, 24 h
Pseudomonas aeruginosa [28] = assay: Antibacterial activity against multi-drug resistant/VIM-4 producing Pseudomonas aeruginosa K34-73 after 24 hrs by microdilution method; assay type: functional; conditions: K34-73, 24 h
Pseudomonas aeruginosa [29] = assay: Antibacterial activity against multi-drug resistant/IMP-14 producing Pseudomonas aeruginosa K44-24 after 24 hrs by microdilution method; assay type: functional; conditions: K44-24, 24 h
Pseudomonas aeruginosa [30] = assay: Antibacterial activity against multi-drug resistant/NDM1 producing Pseudomonas aeruginosa 50692172 after 24 hrs by microdilution method; assay type: functional; conditions: Pseudomonas aeruginosa, 50692172, 24 h
Pseudomonas aeruginosa [31] = assay: Antibacterial activity against multi-drug resistant/VIM producing Pseudomonas aeruginosa 50692520 after 24 hrs by microdilution method; assay type: functional; conditions: Pseudomonas aeruginosa, 50692520, 24 h
Klebsiella pneumoniae [32] = assay: Antibacterial activity against multi-drug resistant/KPC-2 producing Klebsiella pneumoniae K47-25 after 24 hrs by microdilution method; assay type: functional; conditions: K47-25, 24 h
Klebsiella pneumoniae [33] = assay: Antibacterial activity against multi-drug resistant/NDM1 producing Klebsiella pneumoniae K66-45 after 24 hrs by microdilution method; assay type: functional; conditions: K66-45, 24 h
Klebsiella pneumoniae [34] = assay: Antibacterial activity against multi-drug resistant/NDM1/OXA-181 producing Klebsiella pneumoniae 50531633 after 24 hrs by microdilution method; assay type: functional; conditions: Klebsiella pneumoniae, 50531633, 24 h
Klebsiella pneumoniae [35] = assay: Antibacterial activity against multi-drug resistant/OXA-245 producing Klebsiella pneumoniae 50625602 after 24 hrs by microdilution method; assay type: functional; conditions: Klebsiella pneumoniae, 50625602, 24 h
Klebsiella pneumoniae [36] = assay: Antibacterial activity against multi-drug resistant/VIM1 producing Klebsiella pneumoniae 50667959 after 24 hrs by microdilution method; assay type: functional; conditions: Klebsiella pneumoniae, 50667959, 24 h
Acinetobacter baumannii [37] = assay: Antibacterial activity against multi-drug resistant/OXA-58 producing Acinetobacter baumannii K12-21 after 24 hrs by microdilution method; assay type: functional; conditions: K12-21, 24 h
Acinetobacter baumannii [38] = assay: Antibacterial activity against multi-drug resistant/OXA-23 producing Acinetobacter baumannii K44-35 after 24 hrs by microdilution method; assay type: functional; conditions: K44-35, 24 h
Acinetobacter baumannii [39] = assay: Antibacterial activity against multi-drug resistant/OXA-23 producing Acinetobacter baumannii K47-42 after 24 hrs by microdilution method; assay type: functional; conditions: K47-42, 24 h
Acinetobacter baumannii [40] = assay: Antibacterial activity against multi-drug resistant/OXA-24 producing Acinetobacter baumannii K55-13 after 24 hrs by microdilution method; assay type: functional; conditions: K55-13, 24 h
Acinetobacter baumannii [41] = assay: Antibacterial activity against multi-drug resistant/OXA-23 producing Acinetobacter baumannii K63-58 after 24 hrs by microdilution method; assay type: functional; conditions: K63-58, 24 h
[42] = Hemolytic activity in human RBC at 64 ug/ml after 1 hr relative to control; assay type: ADME, cell-based, Erythrocyte; conditions: red blood cells (RBC), read-out: Activity
[43] = Aqueous solubility of the compound; assay type: physicochemical; conditions: buffer

CC(C)(C)c1cc(C(=O)Nc2cccc(C(=O)NCCNC(=N)N)c2)cc(C(C)(C)C)c1.Cl
MIC (Staphylococcus aureus [1]): 4 µg/mL | MIC [2]: 4 µg/mL | MIC (Bacillus subtilis): 4 µg/mL | MIC [3]: 2 µg/mL | MIC (Escherichia coli [4]): 8 µg/mL | MIC (Pseudomonas aeruginosa [5]): 8 µg/mL | EC50 [6]: 37 µg/mL | Selectivity Index [7]: 9.3 | MIC (Staphylococcus aureus [8]): 4 µg/mL | MIC90 (Staphylococcus aureus [8]): 4 µg/mL | MIC (Enterococcus sp.): 16 µg/mL | MIC90 (Enterococcus sp.): 8 µg/mL | MIC (Escherichia coli [9]): 16 µg/mL | MIC90 (Escherichia coli [9]): 16 µg/mL | MIC (Pseudomonas aeruginosa [10]): 8 µg/mL | MIC90 (Pseudomonas aeruginosa [10]): 16 µg/mL | MIC (Klebsiella pneumoniae [11]): 16 µg/mL | MIC90 (Klebsiella pneumoniae [11]): 16 µg/mL | MIC (Staphylococcus aureus [12]): 8 µg/mL | MIC (Staphylococcus aureus [13]): 8 µg/mL | MIC (Staphylococcus aureus [14]): 8 µg/mL | MIC (Staphylococcus aureus [15]): 8 µg/mL | MIC (Staphylococcus aureus [16]): > 8 µg/mL | MIC (Enterococcus faecium [17]): 8 µg/mL | MIC (Enterococcus faecium [18]): 8 µg/mL | MIC (Enterococcus faecium [19]): 8 µg/mL | MIC (Enterococcus faecium [20]): 8 µg/mL | MIC (Enterococcus faecium [21]): 8 µg/mL | MIC (Escherichia coli [22]): 32 µg/mL | MIC (Escherichia coli [23]): 16 µg/mL | MIC (Escherichia coli [24]): 16 µg/mL | MIC (Escherichia coli [25]): 32 µg/mL | MIC (Escherichia coli [26]): 16 µg/mL | MIC (Pseudomonas aeruginosa [27]): 16 µg/mL | MIC (Pseudomonas aeruginosa [28]): > 32 µg/mL | MIC (Pseudomonas aeruginosa [29]): 16 µg/mL | MIC (Pseudomonas aeruginosa [30]): 16 µg/mL | MIC (Pseudomonas aeruginosa [31]): 16 µg/mL | MIC (Klebsiella pneumoniae [32]): > 32 µg/mL | MIC (Klebsiella pneumoniae [33]): 16 µg/mL | MIC (Klebsiella pneumoniae [34]): 16 µg/mL | MIC (Klebsiella pneumoniae [35]): 16 µg/mL | MIC (Klebsiella pneumoniae [36]): 16 µg/mL | MIC (Acinetobacter baumannii [37]): 32 µg/mL | MIC (Acinetobacter baumannii [38]): 32 µg/mL | MIC (Acinetobacter baumannii [39]): 32 µg/mL | MIC (Acinetobacter baumannii [40]): > 32 µg/mL | MIC (Acinetobacter baumannii [41]): 32 µg/mL

CC(C)(C)c1cc(C(=O)Nc2ccc(CC(=O)NCCNC(=N)N)cc2)cc(C(C)(C)C)c1.Cl
MIC (Staphylococcus aureus [1]): 4 µg/mL | MIC [2]: 4 µg/mL | MIC (Bacillus subtilis): 4 µg/mL | MIC [3]: 2 µg/mL | MIC (Escherichia coli [4]): 16 µg/mL | MIC (Pseudomonas aeruginosa [5]): 16 µg/mL | EC50 [6]: > 64 µg/mL | Selectivity Index [7]: > 16 | hemolysis at 1 h, 64 ug/ml [42]: 35% | solubility [43]: Insoluble

CC(C)(C)c1cc(C(=O)Nc2ccccc2C(=O)NCCNC(=N)N)cc(C(C)(C)C)c1.Cl
MIC (Staphylococcus aureus [1]): 1 µg/mL | MIC [2]: 2 µg/mL | MIC (Bacillus subtilis): 1 µg/mL | MIC [3]: 0.5 µg/mL | MIC (Escherichia coli [4]): 8 µg/mL | MIC (Pseudomonas aeruginosa [5]): 16 µg/mL | EC50 [6]: 37 µg/mL | Selectivity Index [7]: 37 | MIC (Staphylococcus aureus [8]): 2 µg/mL | MIC90 (Staphylococcus aureus [8]): 2 µg/mL | MIC (Enterococcus sp.): 8 µg/mL | MIC90 (Enterococcus sp.): 4 µg/mL | MIC (Escherichia coli [9]): 8 µg/mL | MIC90 (Escherichia coli [9]): 8 µg/mL | MIC (Pseudomonas aeruginosa [10]): 16 µg/mL | MIC90 (Pseudomonas aeruginosa [10]): 32 µg/mL | MIC (Klebsiella pneumoniae [11]): 16 µg/mL | MIC90 (Klebsiella pneumoniae [11]): 16 µg/mL | MIC (Staphylococcus aureus [12]): 4 µg/mL | MIC (Staphylococcus aureus [13]): 4 µg/mL | MIC (Staphylococcus aureus [14]): 4 µg/mL | MIC (Staphylococcus aureus [15]): 4 µg/mL | MIC (Staphylococcus aureus [16]): > 4 µg/mL | MIC (Enterococcus faecium [17]): 8 µg/mL | MIC (Enterococcus faecium [18]): 4 µg/mL | MIC (Enterococcus faecium [19]): 8 µg/mL | MIC (Enterococcus faecium [20]): 8 µg/mL | MIC (Enterococcus faecium [21]): 4 µg/mL | MIC (Escherichia coli [22]): 32 µg/mL | MIC (Escherichia coli [23]): 16 µg/mL | MIC (Escherichia coli [24]): > 32 µg/mL | MIC (Escherichia coli [25]): 32 µg/mL | MIC (Escherichia coli [26]): 16 µg/mL | MIC (Pseudomonas aeruginosa [27]): > 32 µg/mL | MIC (Pseudomonas aeruginosa [28]): > 32 µg/mL | MIC (Pseudomonas aeruginosa [29]): > 32 µg/mL | MIC (Pseudomonas aeruginosa [30]): 32 µg/mL | MIC (Pseudomonas aeruginosa [31]): 32 µg/mL | MIC (Klebsiella pneumoniae [32]): 32 µg/mL | MIC (Klebsiella pneumoniae [33]): 32 µg/mL | MIC (Klebsiella pneumoniae [34]): 16 µg/mL | MIC (Klebsiella pneumoniae [35]): 16 µg/mL | MIC (Klebsiella pneumoniae [36]): 32 µg/mL | MIC (Acinetobacter baumannii [37]): 32 µg/mL | MIC (Acinetobacter baumannii [38]): 16 µg/mL | MIC (Acinetobacter baumannii [39]): 16 µg/mL | MIC (Acinetobacter baumannii [40]): 32 µg/mL | MIC (Acinetobacter baumannii [41]): 32 µg/mL
